Legend:
Assay type in all cases: functional
TK-10 = test: Antiproliferative activity against human TK10 cells after 48 hrs; details: TK-10, 48 h
In short: (§1)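 NCI 60-cell-line screen. Lines grown in RPMI 1640 with 5% fetal bovine serum and 2 mM L-glutamine, plated at 5,000–40,000 cells/well according to doubling time, left 24 h at 37 °C in 5% CO2. Drug stocks in DMSO at 400-fold the top final concentration. Five 10-fold dilutions, 10−4 to 10−8 M, incubated 48 h. Growth read spectrophotometrically as net protein; GI50 taken as 50% reduction.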

SK-MEL-2 = test: Antiproliferative activity against human SKMEL2 cells after 48 hrs; details: SK-MEL-2, 48 h
In short: (§2)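 NCI 60-cell screen. Cells were grown in RPMI 1640 with 5% FBS and 2 mM L-glutamine, then plated at 5,000–40,000 cells/well according to doubling time and preincubated for 24 h at 37 °C in 5% CO2. Compounds were dissolved in DMSO at 400× the top final concentration and tested at five 10-fold dilutions from 10−4 to 10−8 M for 48 h. Growth was read spectrophotometrically; GI50 is 50% net protein reduction.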

MDA-MB-435 = test: Antiproliferative activity against human MDA-MB-435 cells after 48 hrs; details: Homo sapiens, MDA-MB-435, 48 h; in short: as §2
SK-MEL-28 = test: Antiproliferative activity against human SKMEL28 cells after 48 hrs; details: SK-MEL-28, 48 h; in short: as §2
[1] = Antiproliferative activity against human NCI-ADR-RES cells after 48 hrs; in short: as §2
OVCAR-4 = test: Antiproliferative activity against human OVCAR4 cells after 48 hrs; details: OVCAR-4, 48 h; in short: as §2
786-0 = test: Antiproliferative activity against human 786-0 cells after 48 hrs; details: 786-0, 48 h; in short: as §2
HOP-92 = test: Antiproliferative activity against human HOP92 cells after 48 hrs; details: HOP-92, 48 h; in short: as §2
NCI-H460 = test: Antiproliferative activity against human NCI-H460 cells after 48 hrs; details: NCI-H460, 48 h; in short: as §2
HCC 2998 = test: Antiproliferative activity against human HCC2998 cells after 48 hrs; details: HCC 2998, 48 h; in short: as §2
HCT-116 = test: Antiproliferative activity against human HCT116 cells after 48 hrs; details: HCT-116, 48 h; in short: as §2
U-251 = test: Antiproliferative activity against human U251 cells after 48 hrs; details: U-251, 48 h; in short: as §1
K562 = test: Antiproliferative activity against human K562 cells after 48 hrs; details: K562, 48 h; in short: as §2
NCI-H23 = test: Antiproliferative activity against human NCI-H23 cells after 48 hrs; details: NCI-H23, 48 h; in short: as §2
MDA-MB-231 = test: Antiproliferative activity against human MDA-MB-231 cells after 48 hrs; details: MDA-MB-231, 48 h; in short: as §2
MOLT-4 = test: Antiproliferative activity against human MOLT4 cells after 48 hrs; details: MOLT-4, 48 h; in short: as §2
SK-OV-3 = test: Antiproliferative activity against human SKOV3 cells after 48 hrs; details: SK-OV-3, 48 h; in short: as §2
RPMI-8226 = test: Antiproliferative activity against human RPMI8226 cells after 48 hrs; details: RPMI-8226, 48 h; in short: as §2
DU-145 = test: Antiproliferative activity against human DU145 cells after 48 hrs; details: DU-145, 48 h; in short: as §2
COLO 205 = test: Antiproliferative activity against human COLO205 cells after 48 hrs; details: COLO 205, 48 h; in short: as §2
UO-31 = test: Antiproliferative activity against human UO31 cells after 48 hrs; details: UO-31, 48 h; in short: as §1
Malme-3M = test: Antiproliferative activity against human MALME3M cells after 48 hrs; in short: as §2
SF-539 = test: Antiproliferative activity against human SF539 cells after 48 hrs; details: SF-539, 48 h; in short: as §2
A498 = test: Antiproliferative activity against human A498 cells after 48 hrs; details: A498, 48 h; in short: as §2
PC-3 = test: Antiproliferative activity against human PC3 cells after 48 hrs; details: PC-3, 48 h; in short: as §2
ACHN = test: Antiproliferative activity against human ACHN cells after 48 hrs; in short: as §2
LOX IMVI = test: Antiproliferative activity against human LOXIMVI cells after 48 hrs; in short: as §2
A549 = test: Antiproliferative activity against human A549 cells after 48 hrs; details: A549, 48 h; in short: as §2
NCI-H522 = test: Antiproliferative activity against human NCI-H522 cells after 48 hrs; details: NCI-H522, 48 h; in short: as §2
SF-268 = test: Antiproliferative activity against human SF268 cells after 48 hrs; details: SF-268, 48 h; in short: as §2
BT-549 = test: Antiproliferative activity against human BT549 cells after 48 hrs; details: BT-549, 48 h; in short: as §2
SF-295 = test: Antiproliferative activity against human SF295 cells after 48 hrs; details: SF-295, 48 h; in short: as §2
[2] = read-out: Log LC50 (the source's name) (converted)

Q: Which results are given for `CCCCCCCCCCCCCCN[C@H](C)[C@@H](O)c1ccccc1.Cl`?
A: GI50 (TK-10): 1.86 µM; CC50 (TK-10; [2]): 5.75 µM; TGI (TK-10; read-out: Log TGI (converted)): 3.31 µM; GI50 (SK-MEL-2): 2 µM; LC50 (SK-MEL-2): 8.13 µM; TGI (SK-MEL-2; read-out: Log TGI (converted)): 3.98 µM; GI50 (MDA-MB-435): 1.78 µM; LC50 (MDA-MB-435): 5.62 µM; TGI (MDA-MB-435; read-out: Log TGI (converted)): 3.16 µM; GI50 (SK-MEL-28): 1.86 µM; LC50 (SK-MEL-28): 5.75 µM; TGI (SK-MEL-28; read-out: Log TGI (converted)): 3.24 µM; GI50 [1]: 1.82 µM; TGI ([1]; read-out: Log TGI (converted)): 3.55 µM; GI50 (OVCAR-4): 2.14 µM; LC50 (OVCAR-4): 6.76 µM; TGI (OVCAR-4; read-out: Log TGI (converted)): 3.8 µM; GI50 (786-0): 1.74 µM; CC50 (786-0; [2]): 5.75 µM; TGI (786-0; read-out: Log TGI (converted)): 3.16 µM; GI50 (HOP-92): 1.55 µM; LC50 (HOP-92): 5.89 µM; TGI (HOP-92; read-out: Log TGI (converted)): 3.02 µM; GI50 (NCI-H460): 1.78 µM; CC50 (NCI-H460; [2]): 6.17 µM; TGI (NCI-H460; read-out: Log TGI (converted)): 3.31 µM; GI50 (HCC 2998): 1.86 µM; CC50 (HCC 2998; [2]): 6.46 µM; TGI (HCC 2998; read-out: Log TGI (converted)): 3.47 µM; GI50 (HCT-116): 1.86 µM; LC50 (HCT-116): 5.75 µM; TGI (HCT-116; read-out: Log TGI (converted)): 3.24 µM; GI50 (U-251): 1.86 µM; CC50 (U-251; [2]): 5.89 µM; TGI (U-251; read-out: Log TGI (converted)): 3.31 µM; GI50 (K562): 1.41 µM; LC50 (K562): 5.62 µM; TGI (K562; read-out: Log TGI (converted)): 2.82 µM; GI50 (NCI-H23): 2.14 µM; CC50 (NCI-H23; [2]): 7.94 µM; TGI (NCI-H23; read-out: Log TGI (converted)): 4.07 µM; GI50 (MDA-MB-231): 1.74 µM; LC50 (50% lethal concentration) (MDA-MB-231): 6.46 µM; TGI (MDA-MB-231; read-out: Log TGI (converted)): 3.39 µM; GI50 (MOLT-4): 0.871 µM; LC50 (MOLT-4): 4.9 µM; TGI (MOLT-4; read-out: Log TGI (converted)): 2.19 µM; GI50 (SK-OV-3): 2.34 µM; CC50 (SK-OV-3; [2]): 9.77 µM; TGI (SK-OV-3; read-out: Log TGI (converted)): 4.79 µM; GI50 (RPMI-8226): 3.39 µM; CC50 (RPMI-8226; [2]): 7.24 µM; TGI (RPMI-8226; read-out: Log TGI (converted)): 3.63 µM; GI50 (DU-145): 1.48 µM; CC50 (DU-145; [2]): 5.25 µM; TGI (DU-145; read-out: Log TGI (converted)): 2.82 µM; GI50 (COLO 205): 1.91 µM; CC50 (COLO 205; [2]): 6.17 µM; TGI (COLO 205; read-out: Log TGI (converted)): 3.39 µM; GI50 (UO-31): 1.74 µM; LC50 (UO-31): 5.89 µM; TGI (UO-31; read-out: Log TGI (converted)): 3.24 µM; GI50 (Malme-3M): 1.95 µM; LC50 (Malme-3M): 6.03 µM; TGI (Malme-3M; read-out: Log TGI (converted)): 3.39 µM; GI50 (SF-539): 1.35 µM; LC50 (SF-539): 5.5 µM; TGI (SF-539; read-out: Log TGI (converted)): 2.69 µM; GI50 (A498): 3.16 µM; CC50 (A498; [2]): 74.1 µM; TGI (A498; read-out: Log TGI (converted)): 6.46 µM; GI50 (PC-3): 1.86 µM; LC50 (PC-3): 5.89 µM; TGI (PC-3; read-out: Log TGI (converted)): 3.31 µM; GI50 (ACHN): 1.86 µM; CC50 (ACHN; [2]): 5.89 µM; TGI (ACHN; read-out: Log TGI (converted)): 3.31 µM; GI50 (LOX IMVI): 1.82 µM; LC50 (LOX IMVI): 5.89 µM; TGI (LOX IMVI; read-out: Log TGI (converted)): 3.31 µM; GI50 (A549): 1.74 µM; CC50 (A549; [2]): 6.31 µM; TGI (A549; read-out: Log TGI (converted)): 3.31 µM; GI50 (NCI-H522): 1.91 µM; CC50 (NCI-H522; [2]): 6.61 µM; TGI (NCI-H522; read-out: Log TGI (converted)): 3.55 µM; GI50 (SF-268): 1.78 µM; LC50 (SF-268): 6.76 µM; TGI (SF-268; read-out: Log TGI (converted)): 3.47 µM; GI50 (BT-549): 1.12 µM; LC50 (BT-549): 5.01 µM; TGI (BT-549; read-out: Log TGI (converted)): 2.4 µM; GI50 (SF-295): 1.82 µM; LC50 (SF-295): 6.17 µM; TGI (SF-295; read-out: Log TGI (converted)): 3.39 µM
